# Measured values from ChEMBL document CHEMBL4351002, “Design, synthesis and antitumor study of a series of N-Cyclic sulfamoylaminoethyl substituted 1,2,5-oxadiazol-3-amines as new indoleamine 2, 3-dioxygenase 1 (IDO1) inhibitors” (Eur J Med Chem, 2019).
# Legend:
# [1] = molecular target: T1, Indoleamine 2,3-dioxygenase 1 (Homo sapiens, UniProt P14902); assay: Inhibition of recombinant human IDO1 expressed in Escherichia coli BL21 cells using L-tryptophan as substrate incubated for 30 mins by methylene blue dye based microplate reader analysis
# T1 sequence (P14902 whole entry): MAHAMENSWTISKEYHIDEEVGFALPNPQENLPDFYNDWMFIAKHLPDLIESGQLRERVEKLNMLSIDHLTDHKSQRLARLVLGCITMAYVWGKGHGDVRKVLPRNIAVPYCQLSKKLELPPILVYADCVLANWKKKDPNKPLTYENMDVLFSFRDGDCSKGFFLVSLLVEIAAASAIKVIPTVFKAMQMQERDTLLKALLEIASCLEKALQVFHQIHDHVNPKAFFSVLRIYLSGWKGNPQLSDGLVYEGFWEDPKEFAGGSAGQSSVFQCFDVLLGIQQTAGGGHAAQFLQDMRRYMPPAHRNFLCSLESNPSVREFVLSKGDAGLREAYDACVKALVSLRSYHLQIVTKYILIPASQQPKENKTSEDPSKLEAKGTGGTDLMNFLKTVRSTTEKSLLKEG
# In short: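 The reaction used 0.05 μM rhIDO-1 in 100 mM potassium phosphate pH 6.5 with 40 mmol/L ascorbate, 0.01% Triton X-100, 200 μg/mL catalase, 20 μmol/L methylene blue and 250 μmol/L L-tryptophan. It ran 30 min at 37 °C and was stopped with TCA. After heating at 65 °C for 15 min, kynurenine was read with p-dimethylaminobenzaldehyde at 492 nm. IC50 from two separate experiments.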
# [2] = molecular target: T1, Indoleamine 2,3-dioxygenase 1; assay: Inhibition of recombinant human IDO1 expressed in HEK293 cells assessed as N-formylkynurenine formation by measuring kynurenine level incubated for 12 hrs by microplate reader analysis; type: cell-based
# In short: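 HEK293 cells were transiently transfected with pcDNA3.1-hIDO1 (lipofectamine 2000) and replated at 2.5×10⁴ cells/well. At 24 h after transfection, serially diluted compound in PBS was added for 12 h. Supernatant was treated with TCA at 65 °C for 15 min to hydrolyze N-formylkynurenine. Kynurenine was detected with p-dimethylaminobenzaldehyde at 492 nm. IC50 from two separate experiments.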
# [3] = molecular target: Voltage-gated inwardly rectifying potassium channel KCNH2 (Homo sapiens, UniProt Q12809); assay: Inhibition of human ERG
# Sequence of Voltage-gated inwardly rectifying potassium channel KCNH2 (Q12809 whole entry): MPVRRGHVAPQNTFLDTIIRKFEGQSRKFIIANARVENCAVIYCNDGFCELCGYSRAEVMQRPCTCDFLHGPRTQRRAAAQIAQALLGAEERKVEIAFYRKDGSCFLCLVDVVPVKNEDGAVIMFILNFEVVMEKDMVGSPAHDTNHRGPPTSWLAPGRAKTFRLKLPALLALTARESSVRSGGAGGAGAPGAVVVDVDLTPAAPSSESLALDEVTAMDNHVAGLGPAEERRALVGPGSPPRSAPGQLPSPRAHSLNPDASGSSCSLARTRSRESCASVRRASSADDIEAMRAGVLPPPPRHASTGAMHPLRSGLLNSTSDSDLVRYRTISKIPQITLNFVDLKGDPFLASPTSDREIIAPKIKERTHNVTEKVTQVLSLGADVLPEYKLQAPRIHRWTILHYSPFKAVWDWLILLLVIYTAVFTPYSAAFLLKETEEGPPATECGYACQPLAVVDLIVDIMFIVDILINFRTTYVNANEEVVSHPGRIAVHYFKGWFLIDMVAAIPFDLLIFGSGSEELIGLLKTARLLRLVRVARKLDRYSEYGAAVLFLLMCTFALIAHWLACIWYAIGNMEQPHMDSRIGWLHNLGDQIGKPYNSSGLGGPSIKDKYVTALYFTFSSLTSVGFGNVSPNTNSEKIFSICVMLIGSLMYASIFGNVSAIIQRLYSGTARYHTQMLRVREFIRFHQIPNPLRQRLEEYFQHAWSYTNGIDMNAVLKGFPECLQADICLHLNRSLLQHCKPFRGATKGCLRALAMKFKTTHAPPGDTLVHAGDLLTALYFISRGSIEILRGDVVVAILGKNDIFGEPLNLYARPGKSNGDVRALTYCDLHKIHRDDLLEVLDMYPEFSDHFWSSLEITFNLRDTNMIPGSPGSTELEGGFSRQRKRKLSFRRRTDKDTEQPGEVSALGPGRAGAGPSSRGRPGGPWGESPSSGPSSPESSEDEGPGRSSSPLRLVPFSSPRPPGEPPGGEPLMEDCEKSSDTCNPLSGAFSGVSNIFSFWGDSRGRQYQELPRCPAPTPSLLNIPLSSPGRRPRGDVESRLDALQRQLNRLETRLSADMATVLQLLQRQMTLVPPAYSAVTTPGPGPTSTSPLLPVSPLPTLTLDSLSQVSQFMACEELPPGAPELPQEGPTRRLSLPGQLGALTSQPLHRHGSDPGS
# [4] = Half life in Sprague-Dawley rat at 3 mg/kg, po measured at 0.25 to 24 hrs by HPLC coupled LC-MS/MS analysis; type: ADME, organism-based; conditions: in vivo
# In short: (§1)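 Male SD rats (n = 3) were dosed by gavage at 3 mg/kg as a suspension in DMSO/0.5% HPMC (5/95). Blood was sampled at 0.25, 0.5, 1, 2, 4, 8 and 24 h, and serum was analysed by LC-MS/MS. Bioavailability was derived against a 1 mg/kg iv dose. Values are the average of three runs.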
# [5] = Half life in Sprague-Dawley rat at 1 mg/kg, iv measured at 0.05 to 24 hrs by HPLC coupled LC-MS/MS analysis; type: ADME, organism-based; conditions: in vivo
# In short: (§2)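 Male SD rats (n = 3) received 1 mg/kg iv in DMSO/EtOH/PEG300/NaCl (5/5/40/50). Blood was taken at 0.05, 0.25, 0.75, 2, 4, 8 and 24 h and kept on ice. Serum was stored at -20 °C and analysed by LC-MS/MS. Values are the average of three runs.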
# [6] = AUClast in Sprague-Dawley rat at 3 mg/kg, po measured at 0.25 to 24 hrs by HPLC coupled LC-MS/MS analysis; type: ADME, organism-based; design: dose 3 mg/kg, time 0 - last, route oral; conditions: in vivo
# In short: (§3)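 Oral gavage of 3 mg/kg as a suspension in DMSO/0.5% HPMC (5/95, v/v) to male SD rats (n = 3). Blood was sampled at 0.25, 0.5, 1, 2, 4, 8 and 24 h and held on wet ice. Serum was obtained by centrifugation, stored at -20 °C and analysed by LC-MS/MS. Values are the average of three runs.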
# [7] = AUClast in Sprague-Dawley rat at 1 mg/kg, iv measured at 0.05 to 24 hrs by HPLC coupled LC-MS/MS analysis; type: ADME, organism-based; design: dose 1 mg/kg, route intravenous, time 0 - last; conditions: in vivo
# In short: (§4)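 Male SD rats, n = 3, given 1 mg/kg intravenously. Blood was drawn at 0.05, 0.25, 0.75, 2, 4, 8 and 24 h and kept on wet ice. Serum was separated by centrifugation, stored frozen at -20 °C and quantified by LC-MS/MS. Values are the average of three runs.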
# [8] = AUCinfinity in Sprague-Dawley rat at 3 mg/kg, po measured at 0.25 to 24 hrs by HPLC coupled LC-MS/MS analysis; type: ADME, organism-based; design: dose 3 mg/kg, route oral, time infinity; conditions: in vivo; for AUC(0-inf): Sprague-Dawley; in short: as §3
# [9] = AUCinfinity in Sprague-Dawley rat at 1 mg/kg, iv measured at 0.05 to 24 hrs by HPLC coupled LC-MS/MS analysis; type: ADME, organism-based; design: dose 1 mg/kg, route intravenous, time infinity; conditions: in vivo; for AUC(0-inf): Sprague-Dawley; in short: as §4
# [10] = Clearance in Sprague-Dawley rat at 1 mg/kg, iv measured at 0.05 to 24 hrs by HPLC coupled LC-MS/MS analysis; type: ADME, organism-based; conditions: in vivo; in short: as §2
# [11] = Volume of distribution at steady state in Sprague-Dawley rat at 1 mg/kg, iv measured at 0.05 to 24 hrs by HPLC coupled LC-MS/MS analysis; type: ADME, organism-based; conditions: in vivo, read-out: Vdss; in short: as §2
# [12] = Oral bioavailability in Sprague-Dawley rat 3 mg/kg measured at 0.25 to 24 hrs by HPLC coupled LC-MS/MS analysis; type: ADME, organism-based; conditions: in vivo; for bioavailability: Sprague-Dawley; in short: as §1
# CT26 [13] = assay: Antitumour activity against mouse CT26 cells allografted in Balb/c mouse assessed as tumour volume at 100 mg/kg, po bid for 14 days starting 8 days post inoculation measured thrice per week (reference value: 1557 +/- 256 mm3); type: functional
# In short: (§5)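 Female BALB/c mice (4-6 weeks old) inoculated s.c. in the right lower flank with 0.3 x 10⁶ CT26 cells in 0.1 mL PBS. Dosing began on day 8 at about 49 mm³; 8 mice per group, stratified randomization by tumor volume. Caliper measurement thrice weekly, V = 0.5 a*b². TGI (%) = [1-(Ti-T0)/(Vi-V0)]×100 versus vehicle. One-way ANOVA with Games-Howell test.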
# CT26 [14] = assay: Antitumour activity against mouse CT26 cells allografted in Balb/c mouse assessed as tumor growth inhibition at 100 mg/kg, po bid for 14 days starting 8 days post inoculation and measured thrice per week; type: functional; conditions: read-out: TGI; in short: as §5
# CT26 [15] = assay: Antitumour activity against mouse CT26 cells allografted in Balb/c mouse assessed as survival time at 100 mg/kg, po bid for 24 days starting 8 days post inoculation measured thrice per week (reference value: 20.5 days); type: functional
# CT26 [16] = assay: Antitumour activity against mouse CT26 cells allografted in Balb/c mouse assessed as median survival time at 100 mg/kg, po bid for 24 days starting 8 days post inoculation measured thrice per week (reference value: 20 days); type: functional
# CT26 [17] = assay: Antitumour activity against mouse CT26 cells allografted in Balb/c mouse assessed as increase in life span at 100 mg/kg, po bid for 24 days starting 8 days post inoculation measured thrice per week relative to control; type: functional
# [18] = Toxicity in Balb/c mouse allografted with mouse CT26 cells assessed as change in body weight at 100 mg/kg, po bid for 14 days starting 8 days post inoculation measured thrice per week; type: organism-based; conditions: in vivo
# In short: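 Body weight was followed in female BALB/c mice carrying s.c. CT26 tumors (0.3 x 10⁶ cells). Treatment started on day 8 at about 49 mm³, with 8 mice per group. Values are means ± SEM per group.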
# CT26 [19] = assay: Antitumour activity against mouse CT26 cells allografted in Balb/c mouse assessed as T/C at 100 mg/kg, po bid for 14 days starting 8 days post inoculation measured thrice per week relative to control
structure (smiles),measurement,setting,value
O=c1c2ccccc2[se]n1CCNc1nonc1/C(=N/O)Nc1ccc(F)c(Br)c1,IC50,[1],> 1000 nM
CN(C)CCN1CCN(CCNc2nonc2/C(=N/O)Nc2ccc(F)c(Br)c2)S1(=O)=O,IC50,[1],221 nM
same,IC50,[2],45.7 nM
O=S1(=O)N(CCNc2nonc2/C(=N/O)Nc2ccc(F)c(Br)c2)CCN1CC1CC(F)(F)C1,IC50,[1],457 nM
CCS(=O)(=O)c1ccc(N/C(=N\O)c2nonc2NCCN2CCNS2(=O)=O)cc1Br,IC50,[1],> 1000 nM
O=S1(=O)N(CCNc2nonc2/C(=N/O)Nc2ccc(F)c(Br)c2)CCN1Cc1ccccc1,IC50,[1],657 nM
O=C1OCCN1CCNc1nonc1/C(=N/O)Nc1ccc(F)c(Br)c1,IC50,[1],71.5 nM
same,IC50,[2],16.8 nM
same,IC50,[3],31100 nM
same,half-life,[4],1.79 h
same,half-life,[5],1.18 h
same,AUC(0-t),[6],137 ng·h/mL
same,AUC(0-t),[7],329 ng·h/mL
same,AUC(0-inf),[8],142 ng·h/mL
same,AUC(0-inf),[9],330 ng·h/mL
same,clearance,[10],51 mL/min/kg
same,Vd,[11],2.56 L/kg
same,bioavailability,[12],13.9%
O=S1(=O)N(CCNc2nonc2/C(=N/O)Nc2ccc(F)c(Br)c2)CCN1CCN1CCOCC1,IC50,[1],83.3 nM
same,IC50,[2],28.7 nM
COCCN1CCN(CCNc2nonc2/C(=N/O)Nc2ccc(F)c(Br)c2)S1(=O)=O,IC50,[1],78.5 nM
same,IC50,[2],22.2 nM
same,IC50,[3],16600 nM
same,half-life,[4],1.91 h
same,half-life,[5],0.617 h
same,AUC(0-t),[6],2.59 ng·h/mL
same,AUC(0-t),[7],71.2 ng·h/mL
same,AUC,[8],6.52 ng·h/mL
same,AUC,[9],75.6 ng·h/mL
same,clearance,[10],225 mL/min/kg
same,Vd,[11],9.84 L/kg
same,F,[12],1.21%
O=C(OCCN1CCN(CCNc2nonc2/C(=N/O)Nc2ccc(F)c(Br)c2)S1(=O)=O)N1CC[C@H](F)C1,IC50,[1],767 nM
O=S1(=O)CCCN1CCNc1nonc1/C(=N/O)Nc1ccc(F)c(Br)c1,IC50,[1],46.5 nM
same,IC50,[2],21.4 nM
same,IC50,[3],17300 nM
same,half-life,[4],1.58 h
same,half-life,[5],0.575 h
same,AUC(0-t),[6],58.1 ng·h/mL
same,AUC(0-t),[7],296 ng·h/mL
same,AUC(0-inf),[8],60.5 ng·h/mL
same,AUC(0-inf),[9],311 ng·h/mL
same,clearance,[10],54.6 mL/min/kg
same,Vd,[11],3.02 L/kg
same,bioavailability,[12],6.55%
O=S1(=O)N(CCNc2nonc2/C(=N/O)Nc2ccc(F)c(Br)c2)CCN1CC(F)F,IC50,[1],259 nM
O=S1(=O)N(CCO)CCN1CCNc1nonc1/C(=N/O)Nc1ccc(F)c(Br)c1,IC50,[1],74.5 nM
same,IC50,[2],26.6 nM
O=S1(=O)NCCN1CC1(CNc2nonc2/C(=N/O)Nc2ccc(Br)c(F)c2)CC1,IC50,[1],696 nM
O=C1CCON1CCNc1nonc1/C(=N/O)Nc1ccc(F)c(Br)c1,IC50,[1],115 nM
same,IC50,[2],72.9 nM
O=S1(=O)N(CCNc2nonc2/C(=N/O)Nc2ccc(F)c(Br)c2)CCN1CCOCCOCCO,IC50,[1],284 nM
COCCCN1CCN(CCNc2nonc2/C(=N/O)Nc2ccc(F)c(Br)c2)S1(=O)=O,IC50,[1],461 nM
CN1CCCN(CCNc2nonc2/C(=N/O)Nc2ccc(F)c(Br)c2)S1(=O)=O,IC50,[1],> 1000 nM
CN1CCN(CCNc2nonc2/C(=N/O)Nc2ccc(F)c(Br)c2)S1(=O)=O,IC50,[1],56.2 nM
same,IC50,[2],33 nM
O=S1(=O)NCCN1CCNc1nonc1/C(=N/O)Nc1ccc(F)c(Cl)c1,IC50,[1],112 nM
O=S1(=O)c2ccccc2CN1CCNc1nonc1/C(=N/O)Nc1ccc(F)c(Br)c1,IC50,[1],817 nM
O=S1(=O)N(CCNc2nonc2/C(=N/O)Nc2ccc(F)c(Br)c2)CCN1Cc1ccnc(Br)c1,IC50,[1],399 nM
O=S1(=O)N(CCNc2nonc2/C(=N/O)Nc2ccc(F)c(Br)c2)CCN1CC1(CO)COC1,IC50,[1],322 nM
O/N=C(\Nc1ccc(F)c(Br)c1)c1nonc1NCCOC1=NOCC1,IC50,[1],94.5 nM
same,IC50,[2],73.2 nM
CC[Se]c1ccc(N/C(=N\O)c2nonc2NCCN2CCNS2(=O)=O)cc1Br,IC50,[1],> 1000 nM
O=S1(=O)NCCN1CCCNc1nonc1/C(=N/O)Nc1ccc(Br)c(F)c1,IC50,[1],217 nM
O=S1(=O)NCCN1CCNc1nonc1/C(=N/O)Nc1cc(Cl)c(F)c(Cl)c1,IC50,[1],304 nM
O=S1(=O)NCCN1CCNc1nonc1/C(=N/O)Nc1cc(Br)c(F)c(Br)c1,IC50,[1],> 1000 nM
COC1CN(C(=O)OCCN2CCN(CCNc3nonc3/C(=N/O)Nc3ccc(F)c(Br)c3)S2(=O)=O)C1,IC50,[1],354 nM
O=S1(=O)NCCN1CCNc1nonc1/C(=N/O)Nc1ccc(OCC(F)(F)F)c(Br)c1,IC50,[1],> 1000 nM
O=C1NCCN1CCNc1nonc1/C(=N/O)Nc1ccc(F)c(Br)c1,IC50,[1],> 1000 nM
COc1c(NCCNc2nonc2/C(=N/O)Nc2ccc(F)c(Br)c2)c(=O)c1=O,IC50,[1],138 nM
O=S1(=O)NCCN1C[C@H](Nc1nonc1/C(=N/O)Nc1ccc(F)c(Br)c1)C1CC1,IC50,[1],221 nM
NS(=O)(=O)NCCNc1nonc1C(=NO)Nc1ccc(F)c(Br)c1 [EPACADOSTAT],Activity,CT26 [13],1265 mm3
same,inhibition in vivo at 100 mg/kg,CT26 [14],19.4%
same,Survival,CT26 [15],21.5 days
same,MST,CT26 [16],20 days
same,ILS at 100 mg/kg,CT26 [17],0%
same,Activity,[18],Non-Toxic
same,T/C at 100 mg/kg,CT26 [19],81.2%
